Assay outcomes: PubChem BioAssay, The Scripps Research Institute Molecular Screening Center
LEDGF integ inh – blocks HIV-1 LEDGF/p75-dependent DNA integration | inhibition, % at 3.7 µM | hit rate 0.64% among 370,000 | TR-FRET IN-LEDGF/p75 DNA integration, Eu/Cy5;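 active = inhibition above the screen-wide mean plus 3 SD, cut at about 13% in these data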;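 also: signal is the Cy5 over europium emission ratio at 671 and 618 nm; 0% = plate median of compound wells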
MBD2 inh – blocks human MBD2 binding to methylated DNA. TR-FRET, MBD2 binding to methylated oligonucleotide. inhibition, % at 4.4 µM. hit rate 0.31% among 370,000. AID 686964; in the data active = inhibition above about 13%
Target sequence (Q9UBB5 whole entry, looked up): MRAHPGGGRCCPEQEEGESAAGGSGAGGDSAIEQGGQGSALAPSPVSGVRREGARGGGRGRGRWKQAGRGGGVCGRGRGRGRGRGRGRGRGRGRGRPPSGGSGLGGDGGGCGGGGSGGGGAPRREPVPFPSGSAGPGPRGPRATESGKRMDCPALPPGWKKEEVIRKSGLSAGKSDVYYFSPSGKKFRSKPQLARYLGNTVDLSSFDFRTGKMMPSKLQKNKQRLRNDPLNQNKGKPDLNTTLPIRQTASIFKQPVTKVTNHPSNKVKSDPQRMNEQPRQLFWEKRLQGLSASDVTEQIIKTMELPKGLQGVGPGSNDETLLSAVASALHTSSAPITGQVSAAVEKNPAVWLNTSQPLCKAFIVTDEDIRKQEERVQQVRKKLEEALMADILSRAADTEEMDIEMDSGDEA
TDP2 absorb – blocks human TDP2 phosphodiesterase activity; O95551; recombinant TDP2, T5PNP hydrolysis, p-nitrophenol absorbance 415 nm; inhibition, % at 12.8 µM; hit rate 0.34% among 370,000; AID 720702;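 active = inhibition above the mean of all tested compounds plus 3 SD, set per campaign, cut at about 25% in these data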;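 also: 0% = DMSO with enzyme and 100% = buffer with substrate but no TDP2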
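Read-out basis: percent inhibition. System: recombinant human TDP2. Buffer or medium: Mg2+-containing Tris-HCl buffer, pH 7.5. Repeats: single replicate. Timing: reaction 2 h, 37 °C. Benchmarks: high control without enzyme, low control DMSO plus TDP2. Probe or stimulus: 5 mM T5PNP. Doses: 12.8 µM only. Measured by: epi absorbance of p-nitrophenol freed from T5PNP by hydrolysis.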
UHRF1 MBD2 ctr – UHRF1 methyl-DNA binding inhibition; UHRF1 binding to methylated oligo, TR-FRET; hit rate 0.75% among 370,000; Q96T88; inhibition, % at 4.4 µM; in the data active = inhibition above about 21%;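 also: UHRF1 SRA domain binding a hemimethylated CpG hairpin DNA probe; 0% = median of test compound wells and 100% = reference inhibitor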
core dimer inh – HCV core protein dimerization inhibition. hit rate 0.33% among 300,000. AID 1899. TR-FRET GST/Flag-core106 dimerization, 1536-well. inhibition, % at 5 µM;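 active = inhibition above the mean of all tested compounds plus 3 SD, set per screening campaign, cut at about 45% in these data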
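Assay system: GST-tagged and Flag-tagged HCV core protein residues 1-106 / Times: compound-protein-antibody incubation 4 h at 22.5 °C / Signal: time-resolved FRET, ex 340 nm, em 617 and 671 nm / Evaluation: % inhibition based on acceptor/donor emission ratio / Benchmarks: wells lacking GST-core106 and wells with excess unlabelled core106 / Repeats: singlicate, one well per compound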
Numbers without * were called inactive; . = no result shown. A selection: hits, their analogues and other compounds. The true share with any hit is near 1.8%.

SMILES	LEDGF integ inh	MBD2 inh	TDP2 absorb	UHRF1 MBD2 ctr	core dimer inh
O=C(CSc1nnc(COc2ccccc2Cl)o1)Nc1ccccc1	-4	7	8	13	.
CCOc1ccc2ccccc2c1/C=N/NC(=O)CNC(=O)Cc1ccccc1	-1	2	-15	23*	-4
O=C(CSc1nc2ccccc2o1)N/N=C/c1ccccc1	2	3	-9	1	-5
O=C(Cn1c(=O)n(Cc2ccco2)c(=O)c2c3c(sc21)CCCCC3)c1ccccc1	.	.	.	.	72*
O=C(CSc1nnc(-c2cccnc2)n1Cc1ccco1)Nc1ccc(F)cc1Cl	-2	3	-2	0	.
O=C(Cc1c[nH]c2ccccc12)Nc1ccc(Nc2cccnc2)c(-c2cc(F)cc(F)c2)c1	-5	4	0	-3	.
O=C(OCc1cc(=O)n2c(n1)sc1ccccc12)c1ccc(O)cc1	3	2	14	-1	50*
CC(C)C(OC(=O)c1ccco1)C(=O)NCc1ccco1 (configuration not stated)	-3	3	-5	33*	4
COc1cccc2c1NC(C(=O)O)C1CC=CC21 (configuration not stated)	.	.	.	.	45
CN(CCc1ccccn1)C(=O)Cn1nc(-c2ccccc2)ccc1=O	-5	3	-7	1	.
CC(=O)N1CCN(C(=O)CCNS(=O)(=O)c2ccc(Br)cc2)CC1	5	-2	6	0	.
CC(C)(C)OC(=O)CN1C(=O)S/C(=C\c2ccc(-c3cccc(C(=O)O)c3)o2)C1=O	.	.	.	.	15
CCn1c(SCC(=O)NCc2ccc3c(c2)OCO3)nc2c(c1=O)SCC2	18*	-3	1	1	10
CCCCNC(=O)C1CCCN1C(=O)Nc1ccc(Cl)cc1 (configuration not stated)	3	-2	14	0	.
COC(=O)C1CC(=O)N(c2ccc(OCc3ccccc3Cl)cc2)C1 (configuration not stated)	1	1	-11	24*	8
CC(=O)N/N=C(\C)c1cccc(C(F)(F)F)c1	3	2	8	11	-7
CC(C)OP(=O)(c1ccc(N(C)C)cc1)C(O)c1ccccc1F (configuration not stated)	-2	3	8	2	-6
C[C@@H]1CN([C@@H](C)CO)S(=O)(=O)c2ccc(Br)cc2O[C@H]1CN(C)C(=O)Nc1ccc2c(c1)OCO2	-1	-6	7	56*	.
Cc1ccc(Cl)cc1NC(=S)N(Cc1ccccc1)Cc1cccnc1	-7	9	-10	25*	15
CCCc1nc2c3ccccc3ccn2c1Cc1cccc(F)c1	4	4	-16	21*	.
O=C(C[C@@H]1C/C=C\CC[C@H](Cc2ccc(F)cc2)C(=O)OC[C@@H](Cc2ccccc2)NC1=O)NCCO	1	8	5	21*	.
OCCN1CCCC12CCC(c1ccccc1)CC2 (configuration not stated)	1	2	0	-3	.
COC(=O)[C@]1(C#N)CC(=O)N(C(C)C)[C@@H]1c1ccccc1	4	7	2	-2	.
O=C(Cn1c2ccccc2c(=O)c2ccccc21)N/N=C/c1cc([N+](=O)[O-])ccc1N1CCCCCC1	-2	-2	10	-5	65*
CCc1cc2c(nc1CC)CCCN2S(=O)(=O)c1ccccc1	2	5	1	1	.
SMILES	LEDGF integ inh	MBD2 inh	TDP2 absorb	UHRF1 MBD2 ctr	core dimer inh
CSc1nc(SCC(=O)NCc2ccco2)c2c3c(sc2n1)CN(C)CC3	11	5	3	-1	48*
COc1cccc(/C=N/Nc2ncnc3c2[nH]c2ccc(C)cc23)c1OC	3	2	10	0	49*
C#CCN1C(=O)S/C(=C\c2ccc(-c3ccc(C(=O)O)cc3C)o2)C1=O	9	12	2	41*	17
CCCc1nc2c(C)cc(Br)cn2c1Cc1cccc(Cl)c1	0	9	2	24*	.
COC(=O)c1cc2c(c3c4cc(C)ccc4n(S(=O)(=O)c4ccc(C)cc4)c13)C(=O)N(Cc1ccccc1OC)C2	-1	3	0	-1	.
CCCc1nc2ccc(C(=O)OC)cn2c1Cc1ccc(C)cc1	6	10	-1	22*	.
O=C1N2Cc3ccccc3C2CS(=O)(=O)N1Cc1ccccc1 (configuration not stated)	0	-1	3	-1	.
COc1ccc(-c2cc(C(=O)NNC(=S)NC(=O)c3c(-c4ccccc4)noc3C)[nH]n2)cc1	-11	1	-1	22*	18
Cc1ccc(S(=O)(=O)/N=C(/Nc2cccc(C(=O)O)c2)c2ccccc2)cc1	0	-5	8	1	5
O=C(CSc1nnc(-c2ccncc2)o1)NC1CCCCC1	-4	5	4	4	9
CC(C)(C)OC(=O)N1CCC(N[C@@H](Cc2ccccc2)C(=O)NCCc2c[nH]c3ccccc23)(C(=O)NC2CCCCC2)CC1	6	-5	-13	-2	.
COc1cccc(-c2ccc(CC[C@H]3O[C@H]4CC[C@H](CO)O[C@H]4C[C@H]3NS(C)(=O)=O)cc2)c1	1	1	15	-2	.
CC(C)=CCc1c(O)cc2oc3c(CC=C(C)C)c(O)c(O)c(CC=C(C)C)c3c(=O)c2c1O	-4	-3	2	1	58*
CC(C)N(Cc1ccccc1)C(=O)COC(=O)/C=C/c1cnc2ccccc2n1	3	-2	-4	-2	3
C/C=C\C=C/C(=O)Nc1cccc(C2=NOC3(C2)C[C@@H](C(N)=O)N(C(=O)/C=C/CC)C3)c1 (some centres not stated)	.	.	.	.	53*
N#CCC[C@@H]1CC[C@]2(CCCN(S(=O)(=O)c3ccccc3)C2)O1	6	8	-2	2	.
C#CCCC(=O)Nc1sc2c(c1-c1nc3ccccc3s1)CCN(C(C)C)C2	-2	7	1	-24	.
CCN(CC(=O)Nc1ccccc1OC)CC(=O)Nc1c(Cl)ccc(C)c1Cl	3	4	0	3	1
COc1ccc(/C=C/C(=O)NCC(=O)N/N=C/c2cc(Br)ccc2OCc2ccccc2)cc1	1	-4	15	-2	49*
CCC(C)NC(=O)CNc1nnnn1-c1ccccc1 (configuration not stated)	2	-2	-3	-2	.
CCNC(=O)N(C)[C@H]1C[C@H]2c3[nH]c4c(-c5cccc(C)c5)cccc4c3CCN2C[C@H]1[C@H](C)O	-1	2	-2	6	.
CCSc1nnc(NC(=O)C2Cc3ccccc3CN2S(=O)(=O)CC)s1 (configuration not stated)	1	0	-6	-1	49*
